Results published in ChEMBL document CHEMBL4261538, “Synthesis and molecular docking studies of xanthone attached amino acids as potential antimicrobial and anti-inflammatory agents” (Medchemcomm, 2017).
Converted amounts (≈) assume the structure as drawn. The source made the active and inactive calls. The calls are words filed in the database; no cut-off is given here.

Legend:
[1] = system: Staphylococcus aureus; experiment: Antibacterial activity against Staphylococcus aureus at 25 ug/ml incubated for 24 hrs by agar well diffusion method; assay type: functional
In short: (§1)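 Bacteria grown in nutrient broth at 37 °C for 24 h, then subcultured at room temperature. Compounds dissolved in DMSO at 5 mg mL⁻¹ and 5–20 µL added to 6 mm wells, giving 25, 50, 75, 100 µg per well. Gentamicin was the positive control and DMSO the negative control. Plates held at 37 °C for 24 h, then inhibition zone diameter (mm) measured. Values are means of three determinations.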

[2] = system: Staphylococcus aureus; experiment: Antibacterial activity against Staphylococcus aureus at 50 ug/ml incubated for 24 hrs by agar well diffusion method; assay type: functional; in short: as §1
[3] = system: Staphylococcus aureus; experiment: Antibacterial activity against Staphylococcus aureus at 75 ug/ml incubated for 24 hrs by agar well diffusion method; assay type: functional; in short: as §1
[4] = system: Staphylococcus aureus; experiment: Antibacterial activity against Staphylococcus aureus at 100 ug/ml incubated for 24 hrs by agar well diffusion method; assay type: functional; in short: as §1
[5] = system: Bacillus subtilis; experiment: Antibacterial activity against Bacillus subtilis at 25 ug/ml incubated for 24 hrs by agar well diffusion method; assay type: functional; in short: as §1
[6] = system: Bacillus subtilis; experiment: Antibacterial activity against Bacillus subtilis at 50 ug/ml incubated for 24 hrs by agar well diffusion method; assay type: functional; in short: as §1
[7] = system: Bacillus subtilis; experiment: Antibacterial activity against Bacillus subtilis at 75 ug/ml incubated for 24 hrs by agar well diffusion method; assay type: functional; in short: as §1
[8] = system: Bacillus subtilis; experiment: Antibacterial activity against Bacillus subtilis at 100 ug/ml incubated for 24 hrs by agar well diffusion method; assay type: functional; in short: as §1
[9] = system: Escherichia coli; experiment: Antibacterial activity against Escherichia coli at 25 ug/ml incubated for 24 hrs by agar well diffusion method; assay type: functional; in short: as §1
[10] = system: Escherichia coli; experiment: Antibacterial activity against Escherichia coli at 50 ug/ml incubated for 24 hrs by agar well diffusion method; assay type: functional; in short: as §1
[11] = system: Escherichia coli; experiment: Antibacterial activity against Escherichia coli at 75 ug/ml incubated for 24 hrs by agar well diffusion method; assay type: functional; in short: as §1
[12] = system: Escherichia coli; experiment: Antibacterial activity against Escherichia coli at 100 ug/ml incubated for 24 hrs by agar well diffusion method; assay type: functional; in short: as §1
[13] = system: Klebsiella pneumoniae; experiment: Antibacterial activity against Klebsiella pneumoniae at 25 ug/ml incubated for 24 hrs by agar well diffusion method; assay type: functional; in short: as §1
[14] = system: Klebsiella pneumoniae; experiment: Antibacterial activity against Klebsiella pneumoniae at 50 ug/ml incubated for 24 hrs by agar well diffusion method; assay type: functional; in short: as §1
[15] = system: Klebsiella pneumoniae; experiment: Antibacterial activity against Klebsiella pneumoniae at 75 ug/ml incubated for 24 hrs by agar well diffusion method; assay type: functional; in short: as §1
[16] = system: Klebsiella pneumoniae; experiment: Antibacterial activity against Klebsiella pneumoniae at 100 ug/ml incubated for 24 hrs by agar well diffusion method; assay type: functional; in short: as §1
[17] = system: Staphylococcus aureus; experiment: Antibacterial activity against Staphylococcus aureus incubated for 24 hrs by microdilution method; assay type: functional
[18] = system: Bacillus subtilis; experiment: Antibacterial activity against Bacillus subtilis incubated for 24 hrs by microdilution method; assay type: functional
[19] = system: Escherichia coli; experiment: Antibacterial activity against Escherichia coli incubated for 24 hrs by microdilution method; assay type: functional
[20] = system: Klebsiella pneumoniae; experiment: Antibacterial activity against Klebsiella pneumoniae incubated for 24 hrs by microdilution method; assay type: functional
[21] = system: Aspergillus niger; experiment: Antifungal activity against Aspergillus niger at 25 ug/ml incubated for 48 hrs by agar well diffusion method; assay type: functional; conditions: read-out: DIZ
In short: (§2)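 Compounds dissolved in DMSO at 5 mg mL⁻¹ and 5–20 µL added to 6 mm wells, giving 25, 50, 75, 100 µg per well. Bavistin was the positive control and DMSO the negative control. Plates incubated at 28 °C for 48 h, then inhibition zone diameter (mm) measured. Values are means of three determinations.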

[22] = system: Aspergillus niger; experiment: Antifungal activity against Aspergillus niger at 50 ug/ml incubated for 48 hrs by agar well diffusion method; assay type: functional; conditions: read-out: DIZ; in short: as §2
[23] = system: Aspergillus niger; experiment: Antifungal activity against Aspergillus niger at 75 ug/ml incubated for 48 hrs by agar well diffusion method; assay type: functional; conditions: read-out: DIZ; in short: as §2
[24] = system: Aspergillus niger; experiment: Antifungal activity against Aspergillus niger at 100 ug/ml incubated for 48 hrs by agar well diffusion method; assay type: functional; conditions: read-out: DIZ; in short: as §2
[25] = system: Candida albicans; experiment: Antifungal activity against Candida albicans at 25 ug/ml incubated for 48 hrs by agar well diffusion method; assay type: functional; in short: as §2
[26] = system: Candida albicans; experiment: Antifungal activity against Candida albicans at 50 ug/ml incubated for 48 hrs by agar well diffusion method; assay type: functional; in short: as §2
[27] = system: Candida albicans; experiment: Antifungal activity against Candida albicans at 75 ug/ml incubated for 48 hrs by agar well diffusion method; assay type: functional; conditions: read-out: DIZ; in short: as §2
[28] = system: Candida albicans; experiment: Antifungal activity against Candida albicans at 100 ug/ml incubated for 48 hrs by agar well diffusion method; assay type: functional; conditions: read-out: DIZ; in short: as §2
[29] = system: Fusarium oxysporum; experiment: Antifungal activity against Fusarium oxysporum at 25 ug/ml incubated for 48 hrs by agar well diffusion method; assay type: functional; in short: as §2
[30] = system: Fusarium oxysporum; experiment: Antifungal activity against Fusarium oxysporum at 50 ug/ml incubated for 48 hrs by agar well diffusion method; assay type: functional; in short: as §2
[31] = system: Fusarium oxysporum; experiment: Antifungal activity against Fusarium oxysporum at 75 ug/ml incubated for 48 hrs by agar well diffusion method; assay type: functional; conditions: read-out: DIZ; in short: as §2
[32] = system: Fusarium oxysporum; experiment: Antifungal activity against Fusarium oxysporum at 100 ug/ml incubated for 48 hrs by agar well diffusion method; assay type: functional; conditions: read-out: DIZ; in short: as §2
[33] = system: Aspergillus niger; experiment: Antifungal activity against Aspergillus niger incubated for 48 to 72 hrs by microdilution method; assay type: functional
In short: (§3)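 Sabouraud agar plates inoculated with fungal suspension at 10⁵ CFU mL⁻¹ plus serially diluted compounds and bavistin reference, both in DMSO. Incubated at 25 °C for 48–72 h. MIC is the lowest concentration completely inhibiting growth. Values are means of three determinations.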

[34] = system: Candida albicans; experiment: Antifungal activity against Candida albicans incubated for 48 to 72 hrs by microdilution method; assay type: functional; in short: as §3
[35] = system: Fusarium oxysporum; experiment: Antifungal activity against Fusarium oxysporum incubated for 48 to 72 hrs by microdilution method; assay type: functional; in short: as §3
[36] = system: Erythrocyte; experiment: Anti-inflammatory activity in human RBC assessed as inhibition of hypotonic solution-induced hemolysis after 10 mins by spectrophotometric method; assay type: functional, cell-based
In short: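 Human blood (heparinized) washed with 0.9% saline, packed cells made into a 40% v/v stock in isotonic phosphate buffer (154 mM NaCl, 10 mM sodium phosphate, pH 7.4). Stock RBC mixed with hypotonic buffer (50 mM NaCl, 10 mM phosphate, pH 7.4) plus sample at 20–100 µg mL⁻¹.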

GENTAMICIN
inhibition zone (IZ) [1]: 17 mm
inhibition zone (IZ) [2]: 21 mm
inhibition zone (IZ) [3]: 29 mm
inhibition zone (IZ) [4]: 32 mm
inhibition zone (IZ) [5]: 21 mm
inhibition zone (IZ) [6]: 24 mm
inhibition zone (IZ) [7]: 28 mm
inhibition zone (IZ) [8]: 33 mm
inhibition zone (IZ) [9]: 18 mm
inhibition zone (IZ) [10]: 24 mm
inhibition zone (IZ) [11]: 29 mm
inhibition zone (IZ) [12]: 33 mm
inhibition zone (IZ) [13]: 19 mm
inhibition zone (IZ) [14]: 24 mm
inhibition zone (IZ) [15]: 29 mm
inhibition zone (IZ) [16]: 34 mm
MIC [17]: 26 µg/mL
MIC [18]: 28 µg/mL
MIC [19]: 26 µg/mL
MIC [20]: 26 µg/mL

COC(=O)Nc1nc2ccccc2[nH]1 [CARBENDAZIM]
zone of inhibition at 25 µg/mL [21]: 20 mm
zone of inhibition at 50 µg/mL [22]: 27 mm
zone of inhibition at 75 µg/mL [23]: 33 mm
zone of inhibition at 100 µg/mL [24]: 36 mm
zone of inhibition at 25 µg/mL ([25]; read-out: DIZ): 19 mm
zone of inhibition at 50 µg/mL ([26]; read-out: DIZ): 24 mm
zone of inhibition at 75 µg/mL [27]: 29 mm
zone of inhibition at 100 µg/mL [28]: 32 mm
zone of inhibition at 25 µg/mL ([29]; read-out: DIZ): 22 mm
zone of inhibition at 50 µg/mL ([30]; read-out: DIZ): 27 mm
zone of inhibition at 75 µg/mL [31]: 33 mm
zone of inhibition at 100 µg/mL [32]: 36 mm
MIC [33]: 27 µg/mL (≈ 141 µM)
MIC [34]: 28 µg/mL (≈ 146 µM)
MIC [35]: 27 µg/mL (≈ 141 µM)

O=c1c2ccccc2oc2cc(O)ccc12
zone of inhibition at 25 µg/mL ([1]; read-out: DIZ): 4 mm
zone of inhibition at 50 µg/mL ([2]; read-out: DIZ): 7 mm
zone of inhibition at 75 µg/mL ([3]; read-out: DIZ): 11 mm
zone of inhibition at 100 µg/mL ([4]; read-out: DIZ): 14 mm
diameter of the inhibition zone (DIZ) [5]: inactive
diameter of the inhibition zone (DIZ) [6]: inactive
zone of inhibition at 75 µg/mL ([7]; read-out: DIZ): 6 mm
zone of inhibition at 100 µg/mL ([8]; read-out: DIZ): 10 mm
zone of inhibition at 25 µg/mL ([9]; read-out: DIZ): 3 mm
zone of inhibition at 50 µg/mL ([10]; read-out: DIZ): 7 mm
zone of inhibition at 75 µg/mL ([11]; read-out: DIZ): 11 mm
zone of inhibition at 100 µg/mL ([12]; read-out: DIZ): 13 mm
diameter of the inhibition zone (DIZ) [13]: inactive
diameter of the inhibition zone (DIZ) [14]: inactive
diameter of the inhibition zone (DIZ) [15]: inactive
diameter of the inhibition zone (DIZ) [16]: inactive
zone of inhibition at 25 µg/mL [21]: 4 mm
zone of inhibition at 50 µg/mL [22]: 7 mm
zone of inhibition at 75 µg/mL [23]: 9 mm
zone of inhibition at 100 µg/mL [24]: 11 mm
diameter of the inhibition zone (DIZ) [25]: inactive
diameter of the inhibition zone (DIZ) [26]: inactive
zone of inhibition at 75 µg/mL [27]: 6 mm
zone of inhibition at 100 µg/mL [28]: 10 mm
diameter of the inhibition zone (DIZ) [29]: inactive
diameter of the inhibition zone (DIZ) [30]: inactive
zone of inhibition at 75 µg/mL [31]: 5 mm
zone of inhibition at 100 µg/mL [32]: 9 mm
IC50 [36]: 90 µg/mL (≈ 424 µM)
